RORa inhibitor – inhibitors of orphan receptor RORA, primary screen, cell-based, luminescence | Nuclear receptor ROR-alpha (Homo sapiens), P35398 | CHO-K1 Gal4-RORA LBD luciferase reporter | inhibition, % at 10 µM | 65,000 tested, 0.43% active;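 active means inhibition above the mean of all tested compounds plus 3 SD, cut at about 52% in these data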;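 further: 0% = RORA-transfected cells with DMSO and 100% = mock-transfected cells lacking RORA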
Target sequence (P35398 whole entry, looked up, the tested form may be a part): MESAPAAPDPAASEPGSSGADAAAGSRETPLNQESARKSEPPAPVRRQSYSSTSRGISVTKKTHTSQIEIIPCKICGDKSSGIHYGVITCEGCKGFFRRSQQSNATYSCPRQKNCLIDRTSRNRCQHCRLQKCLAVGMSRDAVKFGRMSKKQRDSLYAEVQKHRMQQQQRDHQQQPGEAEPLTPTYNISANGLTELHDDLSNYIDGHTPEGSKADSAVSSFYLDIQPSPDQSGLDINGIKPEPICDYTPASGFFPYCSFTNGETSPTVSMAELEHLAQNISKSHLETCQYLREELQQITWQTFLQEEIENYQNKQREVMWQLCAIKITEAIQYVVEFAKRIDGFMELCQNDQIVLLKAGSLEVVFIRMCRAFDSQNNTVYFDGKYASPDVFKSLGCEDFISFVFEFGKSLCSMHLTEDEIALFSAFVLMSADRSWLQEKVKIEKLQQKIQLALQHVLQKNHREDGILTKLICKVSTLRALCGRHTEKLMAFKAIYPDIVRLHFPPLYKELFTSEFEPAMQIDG
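Test system – CHO-K1 Gal4-RORA LBD luciferase reporter cells · Schedule – 20 h at 37 °C · Signal – luminescence from basal luciferase reporter expression · Measure – percent inhibition of basal reporter luminescence, control-normalized · Control set – -RORA mock-transfected DMSO wells 100%, +RORA DMSO wells 0%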
The depositor's hits bear a star. This excerpt belongs to a sample that is enriched for hits.

How did CC1(C)OC(=O)N(c2cccnc2)C1(C)O (centres undefined) do in these assays?
RORa inhibitor: 6

How did Cn1c(SCc2ccc(C#N)cc2Cl)nc2ccccc21 do in these assays?
RORa inhibitor: -82

What do the screens show for `Cc1ccc(CS(=O)(=O)CCC(=O)NCCCN2CCCC2=O)cc1`?
RORa inhibitor: -3

How did O=C(COc1ccccc1Cl)Nc1ccc(Cl)cn1 do in these assays?
RORa inhibitor: -62

What do the screens show for `CC(Sc1ccc2ccccc2n1)C(=O)O` (centres undefined)?
RORa inhibitor: 1

Results for COc1cc2c(cc1OC)CN(C(=O)COc1ccc(C)c(C)c1)CC2 ?
RORa inhibitor: -23

How did O=S(=O)(NCCOC12CC3CC(CC(C3)C1)C2)c1cccc2nsnc12 do in these assays?
RORa inhibitor: 23

Results for O=S1(=O)Nc2c(ccc3cccnc23)-c2ccccc21 ?
RORa inhibitor: 74*

Results for CCCCn1nnc(NC(=O)CC23CC4CC(CC(C4)C2)C3)n1 ?
RORa inhibitor: 18

What do the screens show for `COc1ccc2nc(NCc3ccccc3)[nH]c2c1`?
RORa inhibitor: -52

Results for Cc1ccnc2nc(C(=O)N3CCN(S(=O)(=O)c4ccccc4)CC3)nn12 ?
RORa inhibitor: -14

How did COc1ccccc1NC(=O)COc1ccc(/C=N/n2cnnc2)cc1OC do in these assays?
RORa inhibitor: 18

How did CCc1ccccc1NC(=O)COC(=O)C1CC(=O)N(c2ccc(F)cc2)C1 (centres undefined) do in these assays?
RORa inhibitor: 17

How did COc1cccc(CNC(=O)CCCNS(=O)(=O)c2cccs2)c1 do in these assays?
RORa inhibitor: 1

What do the screens show for `CC(C)C1N=C2c3ccccc3N=C(SCC#N)N2C1=O` (centres undefined)?
RORa inhibitor: 9

What do the screens show for `CCc1ccc(-c2nc(CSCC(=O)N3CCN(c4ccccn4)CC3)c(C)o2)cc1`?
RORa inhibitor: 48

Results for CCCNc1nc2c(c(=O)n(C)c(=O)n2C)n1CCc1ccccc1 ?
RORa inhibitor: 17

How did CCS(=O)(=O)N1CCC(C(=O)NCCCN2CCCC2)CC1 do in these assays?
RORa inhibitor: -4

How did Oc1c(CN2CCN(c3ccccn3)CC2)cc(Cl)c2cccnc12 do in these assays?
RORa inhibitor: 60*

What do the screens show for `CCOc1ccc(NC(=O)C2CC(=O)N(C(C)C)C2)cc1` (centres undefined)?
RORa inhibitor: -6

Results for Cc1ccccc1C(=O)/C=C1\NC(=O)CS1 ?
RORa inhibitor: 16

Results for CCOC(=O)C1=C(C)NC(=O)NC1c1ccc(NC(C)=O)cc1 (centres undefined) ?
RORa inhibitor: -3

Results for COc1ccc(-n2c(SCCC(=O)O)nnc2-c2ccncc2)cc1 ?
RORa inhibitor: 7

What do the screens show for `Cc1ccc(-c2ccc(/C=N/c3ncn[nH]3)o2)cc1Cl`?
RORa inhibitor: -5

What do the screens show for `Cc1ccc(-c2nc(CS(=O)(=O)CC(=O)N3CC(C)CC(C)C3)c(C)o2)cc1` (centres undefined)?
RORa inhibitor: 1

How did c1ccc2c(c1)CCN(c1nc3cc4c(cc3s1)OCCO4)C2 do in these assays?
RORa inhibitor: 64*

Results for CCC(NC(=O)Nc1nnc(C(F)(F)F)s1)(C(F)(F)F)C(F)(F)F ?
RORa inhibitor: 94*

Results for Cc1cc(C)n2nc(SCC(=O)c3cc(C)n(-c4cc(C)on4)c3C)nc2n1 ?
RORa inhibitor: 55*

What do the screens show for `CCCCC(=O)Nc1cccc(NC(=O)c2ccc3c(c2)OCO3)c1`?
RORa inhibitor: -16

Results for O=S(=O)(NCc1ccncc1)c1ccc(Br)s1 ?
RORa inhibitor: 65*

How did NC(=O)C1CCN(C(=O)c2cc(S(=O)(=O)N3CCOCC3)c(Cl)cc2Cl)CC1 do in these assays?
RORa inhibitor: 7

How did Cc1cc(N2CCCCC2)n2ncc(-c3ccc(Cl)cc3)c2n1 do in these assays?
RORa inhibitor: -87

What do the screens show for `COc1ccc(S(=O)(=O)NCCc2ccc(F)cc2)cc1`?
RORa inhibitor: 14

What do the screens show for `CCCCS(=O)(=O)/C=C\C=C/S(=O)(=O)CCCC`?
RORa inhibitor: 91*

How did COc1ccc2[nH]c(C)c(CN3CCC(C)CC3)c(=O)c2c1 do in these assays?
RORa inhibitor: 1

What do the screens show for `O=S(=O)(NCC(c1cccnc1)N1CCN(Cc2ccccc2)CC1)c1ccccc1` (centres undefined)?
RORa inhibitor: -4

What do the screens show for `CCOC(=O)N1CCC(NC(=O)Cn2cc3c(n2)CCCC3)CC1`?
RORa inhibitor: -6

Results for CC(=O)N1CCCc2cc(S(=O)(=O)NCc3ccc(C)cc3)ccc21 ?
RORa inhibitor: 3

Results for COCCn1c(C)cc(C(=O)COC(=O)c2n[nH]c3ccccc23)c1C ?
RORa inhibitor: 58*

Results for CCC(C)C(NC(=O)OC(C)(C)C)C(=O)NC(C(=O)N1CCCC1C(N)=O)C(C)CC (centres undefined) ?
RORa inhibitor: 1

What do the screens show for `COc1cccc(C2C(C(=O)c3ccco3)=C(O)C(=O)N2CCCN2CCOCC2)c1OC` (centres undefined)?
RORa inhibitor: 5

Compound activity: PubChem, The Scripps Research Institute Molecular Screening Center
